Test results reported in ChEMBL document CHEMBL1137383, “New efficient substrates for semicarbazide-sensitive amine oxidase/VAP-1 enzyme: analysis by SARs and computational docking” (J Med Chem, 2006).

B1: Amine oxidase [copper-containing] 3 (Mus musculus), O70423 (protein)
chain: MTQKTTLVLLALAVITIFALVCVLLAGRSGDGGGLSQPLHCPSVLPSVQPRTHPSQSQPFADLSPEELTAVMSFLTKHLGPGLVDAAQARPSDNCVFSVELQLPAKAAALAHLDRGGPPPVREALAIIFFGGQPKPNVSELVVGPLPHPSYMRDVTVERHGGPLPYYRRPVLDREYQDIEEMIFHRELPQASGLLHHCCFYKHQGQNLLTMTTAPRGLQSGDRATWFGLYYNLSGAGFYPHPIGLELLIDHKALDPALWTIQKVFYQGRYYESLTQLEDQFEAGLVNVVLVPNNGTGGSWSLKSSVPPGPAPPLQFHPQGPRFSVQGSQVSSSLWAFSFGLGAFSGPRIFDIRFQGERVAYEISVQEAIALYGGNSPASMSTCYVDGSFGIGKYSTPLIRGVDCPYLATYVDWHFLLESQAPKTLRDAFCVFEQNQGLPLRRHHSDFYSHYFGGVVGTVLVVRSVSTLLNYDYIWDMVFHPNGAIEVKFHATGYISSAFFFGAGEKFGNRVGAHTLGTVHTHSAHFKVDLDVAGLKNWAWAEDMAFVPTIVPWQPEYQMQRLQVTRKLLETEEEAAFPLGGATPRYLYLASNHSNKWGHRRGYRIQILSFAGKPLPQESPIEKAFTWGRYHLAVTQRKEEEPSSSSIFNQNDPWTPTVNFTDFISNETIAGEDLVAWVTAGFLHIPHAEDIPNTVTAGNSVGFFLRPYNFFDEDPSFHSADSIYFREGQDATACEVNPLACLSQTATCAPEIPAFSHGGFAYRDN
B2: Amine oxidase [copper-containing] 3 (Homo sapiens), Q16853 (protein)
chain: MNQKTILVLLILAVITIFALVCVLLVGRGGDGGEPSQLPHCPSVSPSAQPWTHPGQSQLFADLSREELTAVMRFLTQRLGPGLVDAAQARPSDNCVFSVELQLPPKAAALAHLDRGSPPPAREALAIVFFGRQPQPNVSELVVGPLPHPSYMRDVTVERHGGPLPYHRRPVLFQEYLDIDQMIFNRELPQASGLLHHCCFYKHRGRNLVTMTTAPRGLQSGDRATWFGLYYNISGAGFFLHHVGLELLVNHKALDPARWTIQKVFYQGRYYDSLAQLEAQFEAGLVNVVLIPDNGTGGSWSLKSPVPPGPAPPLQFYPQGPRFSVQGSRVASSLWTFSFGLGAFSGPRIFDVRFQGERLVYEISLQEALAIYGGNSPAAMTTRYVDGGFGMGKYTTPLTRGVDCPYLATYVDWHFLLESQAPKTIRDAFCVFEQNQGLPLRRHHSDLYSHYFGGLAETVLVVRSMSTLLNYDYVWDTVFHPSGAIEIRFYATGYISSAFLFGATGKYGNQVSEHTLGTVHTHSAHFKVDLDVAGLENWVWAEDMVFVPMAVPWSPEHQLQRLQVTRKLLEMEEQAAFLVGSATPRYLYLASNHSNKWGHPRGYRIQMLSFAGEPLPQNSSMARGFSWERYQLAVTQRKEEEPSSSSVFNQNDPWAPTVDFSDFINNETIAGKDLVAWVTAGFLHIPHAEDIPNTVTVGNGVGFFLRPYNFFDEDPSFYSADSIYFRGDQDAGACEVNPLACLPQAAACAPDLPAFSHGGFSHN

Tests used:
[1] = substrate: C=CCOC(=O)NCc1cccc(CN)c1; test: (§1) Binding affinity to mouse SSAO
Summary of the method: (§2)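 Mouse adipose membranes (1 µg protein/assay) assayed by Amplex Red/HRP H2O2 fluorimetry, 0.2 mol/L phosphate pH 7.4, 37 °C, 50 min, semicarbazide-insensitive signal subtracted. Km and Vmax by nonlinear Michaelis-Menten fitting; means of four independent measurements.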

[2] = substrate: Cc1ccc(CN)cc1F; test: as §1; summary of the method: as §2
[3] = substrate: NCCCCc1ccccc1; test: as §1; summary of the method: as §2
[4] = substrate: NCCCc1ccccc1; test: as §1; summary of the method: as §2
[5] = substrate: NCCc1ccc(F)cc1; test: as §1; summary of the method: as §2
[6] = substrate: NCCc1ccccc1; test: as §1; summary of the method: as §2
[7] = substrate: NCc1ccc(F)cc1; test: as §1; summary of the method: as §2
[8] = substrate: NCc1cccc(CNC(=O)CI)c1; test: as §1; summary of the method: as §2
[9] = substrate: NCc1cccc(CNC(=O)c2ccccc2)c1; test: as §1; summary of the method: as §2
[10] = substrate: NCc1ccccc1; test: as §1; summary of the method: as §2
[11] = substrate: C=CCOC(=O)NCc1cccc(CN)c1; test: (§3) Binding affinity to human SSAO
Summary of the method: (§4)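 Recombinant human VAP-1 (0.1 µg protein/assay), Amplex Red/HRP H2O2 fluorimetry in 0.2 mol/L phosphate pH 7.4, 37 °C, 50 min; semicarbazide-insensitive H2O2 subtracted. Km and Vmax from nonlinear Michaelis-Menten fit across substrate concentrations; means of four independent measurements.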

[12] = substrate: Cc1ccc(CN)cc1F; test: as §3; summary of the method: as §4
[13] = substrate: NCCCCc1ccccc1; test: as §3; summary of the method: as §4
[14] = substrate: NCCCc1ccccc1; test: as §3; summary of the method: as §4
[15] = substrate: NCCc1ccc(F)cc1; test: as §3; summary of the method: as §4
[16] = substrate: NCCc1ccccc1; test: as §3; summary of the method: as §4
[17] = substrate: NCc1ccc(F)cc1; test: as §3; summary of the method: as §4
[18] = substrate: NCc1cccc(CNC(=O)CI)c1; test: as §3; summary of the method: as §4
[19] = substrate: NCc1cccc(CNC(=O)c2ccccc2)c1; test: as §3; summary of the method: as §4
[20] = substrate: NCc1ccccc1; test: as §3; summary of the method: as §4

Row | Protein | Km [1] | Km [2] | Km [3] | Km [4] | Km [5] | Km [6] | Km [7] | Km [8] | Km [9] | Km [10] | Km [11] | Km [12] | Km [13] | Km [14] | Km [15] | Km [16] | Km [17] | Km [18] | Km [19] | Km [20]
1 | B1 | 11.5 µM | 14.8 µM | 11.3 µM | 27 µM | 88.8 µM | 34.8 µM | 15.7 µM | 29.8 µM | 12.8 µM | 15.4 µM | – | – | – | – | – | – | – | – | – | –
2 | B2 | – | – | – | – | – | – | – | – | – | – | 569 µM | 405 µM | 280 µM | 1670 µM | 1900 µM | 3720 µM | 205 µM | 525 µM | 630 µM | 224 µM
